The source made the active and inactive calls. The calls are words filed in the database; no cut-off is given here.
Assays:
Mus musculus [1] = test: Anticonvulsant activity in KunMing mouse assessed as protection against maximal electroshock-induced seizures at 300 mg/kg, ip after 0.5 hrs; assay type: functional, organism-based; set-up: dose 300 mg/kg
Outline: (§1)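 Mice (22 ± 2 g) given compounds in DMSO i.p. at 30, 100 and 300 mg/kg; seizures elicited by electroshock via ear stimulation. Protection = abolition of hind limb tonic extension, read at 0.5 and 4 h after injection. Value is the minimal dose active in half or more of the mice; 300 mg/kg was the top dose.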

Mus musculus [2] = test: Anticonvulsant activity in KunMing mouse assessed as protection against maximal electroshock-induced seizures at 300 mg/kg, ip after 4 hrs; assay type: functional, organism-based; set-up: dose 300 mg/kg; outline: as §1
Mus musculus [3] = test: Antidepressant activity in KunMing mouse assessed as immobility time at 50 mg/kg, ip by forced swimming test; assay type: functional; details: route intraperitoneal
Outline: (§2)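 Compounds in DMSO given i.p. to mice, n = 8 per group. Dose was 50 mg/kg, or 10, 25 and 50 mg/kg in the dose-response study. After 30 min each mouse was placed in a water-filled cylinder (water 18 cm deep, 23–25 °C). Immobility (upright floating, only slight movements) was timed over the last 4 min of 6 min. %DID = (A − B)/A × 100, where A is control immobility and B is test immobility. Mean ± SEM; ANOVA with Dunnett's test versus control.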

Mus musculus [4] = test: Antidepressant activity in KunMing mouse assessed as decrease in immobility time at 50 mg/kg, ip by forced swimming test relative to control; assay type: functional; set-up: scale not given: the % may be the effect or the level left; details: route intraperitoneal; outline: as §2
Mus musculus [5] = test: Neurotoxicity in KunMing mouse assessed as motor impairment at 300 mg/kg, ip after 4 hrs by rotarod test; assay type: toxicity, organism-based; set-up: dose 300 mg/kg, route intraperitoneal; details: in vivo
Outline: (§3)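 Mice were trained on a 3.2 cm diameter rotarod turning at 10 rpm, then given compounds in DMSO i.p. at 30, 100 or 300 mg/kg. Neurotoxicity = failure to stay on the rod for at least 1 min in each trial, checked at 0.5 and 4 h. Value is the minimal dose toxic in half or more of the mice.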

Mus musculus [6] = test: Neurotoxicity in KunMing mouse assessed as motor impairment at 300 mg/kg, ip after 0.5 hrs by rotarod test; assay type: toxicity, organism-based; set-up: dose 300 mg/kg, route intraperitoneal; details: in vivo; outline: as §3
Mus musculus [7] = test: Neurotoxicity in KunMing mouse at 50 mg/kg, ip; assay type: toxicity, organism-based; set-up: dose 50 mg/kg, route intraperitoneal; details: in vivo
Mus musculus [8] = test: Anticonvulsant activity in ip dosed KunMing mouse assessed as protection against maximal electroshock-induced seizures after 0.5 hrs; assay type: functional; details: read-out: MED; outline: as §1
Mus musculus [9] = test: Anticonvulsant activity in ip dosed KunMing mouse assessed as protection against maximal electroshock-induced seizures after 4 hrs; assay type: functional; details: read-out: MED; outline: as §1
Mus musculus [10] = test: Toxicity in KunMing mouse assessed as effect on rearing at 50 mg/kg, ip by open-field test; assay type: organism-based; set-up: dose 50 mg/kg, route intraperitoneal; details: in vivo
Outline: (§4)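 Mice (22 ± 2 g) given 50 mg/kg i.p. in DMSO; tested 30 min later in an open field, placed at the centre. Counts were taken of locomotion (line crossings), rearing (standing on hind legs) and grooming. Mean ± SEM; ANOVA with Bonferroni's test versus control.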

Mus musculus [11] = test: Antidepressant activity in ip dosed KunMing mouse assessed as decrease in immobility time by forced swimming test; assay type: functional, organism-based; outline: as §2
Mus musculus [12] = test: Antidepressant activity in KunMing mouse at 50 mg/kg, ip by tail suspension test; assay type: functional, organism-based; set-up: dose 50 mg/kg
Outline: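 Male KunMing mice (22 ± 2 g, n = 8 per group), dosed i.p. at 50 mg/kg from a dimethylsulfoxide solution. Each mouse was hung by the tail above the floor with adhesive tape about 1-2 cm from the tail tip. Immobility, meaning completely motionless and hanging passively, was timed over the last 6 min of a 7 min session. Read-out was mean ± SEM, compared with control by ANOVA followed by Dunnett's test.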

Mus musculus [13] = test: Antidepressant activity in KunMing mouse assessed as decrease in immobility time at 25 to 50 mg/kg, ip by forced swimming test; assay type: functional, organism-based; outline: as §2
Mus musculus [14] = test: Toxicity in KunMing mouse assessed as effect on grooming at 50 mg/kg, ip by open-field test; assay type: organism-based; set-up: dose 50 mg/kg, route intraperitoneal; details: in vivo; outline: as §4
Mus musculus [15] = test: Toxicity in KunMing mouse assessed as effect on locomotion at 50 mg/kg, ip by open-field test; assay type: organism-based; set-up: dose 50 mg/kg, route intraperitoneal; details: in vivo; outline: as §4
Mus musculus [16] = test: Antidepressant activity in KunMing mouse assessed as decrease in immobility time at 10 mg/kg, ip by forced swimming test; assay type: functional, organism-based; set-up: dose 10 mg/kg; outline: as §2
Mus musculus [17] = test: Neurotoxicity in ip dosed KunMing mouse assessed as motor impairment after 4 hrs by rotarod test; assay type: toxicity, organism-based; details: in vivo; outline: as §3
Mus musculus [18] = test: Anticonvulsant activity in KunMing mouse assessed as protection against maximal electroshock-induced seizures at 100 mg/kg, ip after 0.5 hrs relative to control; assay type: functional; details: route intraperitoneal; outline: as §1
Mus musculus [19] = test: Neurotoxicity in ip dosed KunMing mouse assessed as motor impairment after 0.5 hrs by rotarod test; assay type: toxicity, organism-based; details: in vivo; outline: as §3

Cc1ccc(CN2C(=O)CCc3cc(-n4cnnc4)ccc32)cc1
Activity (Mus musculus [1]): inactive
Activity (Mus musculus [2]): inactive
Time (Mus musculus [3]): 78.8 s
Activity (Mus musculus [4]): 39.6%
Activity (Mus musculus [5]): Non-toxic
Activity (Mus musculus [6]): Non-toxic
Activity (Mus musculus [7]): Non-toxic

O=C1CCc2cc(-n3cnnc3)ccc2N1Cc1cccc(C(F)(F)F)c1
Time (Mus musculus [3]): 93.3 s
Activity (Mus musculus [4]): 37.2%
minimal effective dose (Mus musculus [8]): 300 mg/kg
Activity (Mus musculus [5]): Non-toxic
minimal effective dose (Mus musculus [9]): 300 mg/kg
Activity (Mus musculus [6]): Non-toxic
Activity (Mus musculus [7]): Non-toxic

O=C1CCc2cc(-n3cnnc3)ccc2N1Cc1ccccc1F
Activity (Mus musculus [1]): inactive
Time (Mus musculus [3]): 35.6 s
Activity (Mus musculus [4]): 72.7%
Activity (Mus musculus [10]): Non-toxic
Activity (Mus musculus [11]): Dose-dependent effect
Activity (Mus musculus [12]): Active
Activity (Mus musculus [13]): Active
Activity (Mus musculus [14]): Non-toxic
Activity (Mus musculus [5]): Non-toxic
Activity (Mus musculus [15]): Non-toxic
Activity (Mus musculus [16]): inactive
minimal effective dose (Mus musculus [9]): 300 mg/kg
Activity (Mus musculus [6]): Non-toxic
Activity (Mus musculus [7]): Non-toxic

O=C1CCc2cc(-n3cnnc3)ccc2N1Cc1ccccc1
Activity (Mus musculus [1]): inactive
Activity (Mus musculus [2]): inactive
Time (Mus musculus [3]): 68.1 s
Activity (Mus musculus [4]): 47.8%
Activity (Mus musculus [5]): Non-toxic
Activity (Mus musculus [6]): Non-toxic
Activity (Mus musculus [7]): Non-toxic

CCCCCCN1C(=O)CCc2cc(-n3cnnc3)ccc21
Time (Mus musculus [3]): 98.5 s
Activity (Mus musculus [4]): 24.5%
MTC (Mus musculus [17]): 300 mg/kg
Activity (Mus musculus [18]): 100%
minimal effective dose (Mus musculus [8]): 100 mg/kg
minimal effective dose (Mus musculus [9]): 300 mg/kg
Activity (Mus musculus [7]): Non-toxic
MTC (Mus musculus [19]): 300 mg/kg

CCCC(CCC)C(=O)[O-].[Na+] [VALPROATE SODIUM]
Activity (Mus musculus [2]): inactive
minimal effective dose (Mus musculus [8]): 300 mg/kg
Activity (Mus musculus [5]): Non-toxic
Activity (Mus musculus [6]): Non-toxic

O=C1CCc2cc(-n3cnnc3)ccc2N1Cc1ccc(Cl)cc1Cl
Time (Mus musculus [3]): 105.8 s
Activity (Mus musculus [4]): 18.9%
minimal effective dose (Mus musculus [8]): 300 mg/kg
Activity (Mus musculus [5]): Non-toxic
minimal effective dose (Mus musculus [9]): 300 mg/kg
Activity (Mus musculus [6]): Non-toxic
Activity (Mus musculus [7]): Non-toxic

O=C1CCc2cc(-n3cnnc3)ccc2N1Cc1ccc(F)cc1
Activity (Mus musculus [1]): inactive
Time (Mus musculus [3]): 71.1 s
Activity (Mus musculus [4]): 45.5%
Activity (Mus musculus [5]): Non-toxic
minimal effective dose (Mus musculus [9]): 300 mg/kg
Activity (Mus musculus [6]): Non-toxic
Activity (Mus musculus [7]): Non-toxic

O=C1CCc2cc(-n3cnnc3)ccc2N1Cc1c(Cl)cccc1Cl
Activity (Mus musculus [1]): inactive
Activity (Mus musculus [2]): inactive
Time (Mus musculus [3]): 111 s
Activity (Mus musculus [4]): 15.7%
Activity (Mus musculus [5]): Non-toxic
Activity (Mus musculus [6]): Non-toxic
Activity (Mus musculus [7]): Non-toxic

CCCCCCCCCCN1C(=O)CCc2cc(-n3cnnc3)ccc21
Activity (Mus musculus [1]): inactive
Activity (Mus musculus [2]): inactive
Time (Mus musculus [3]): 101 s
Activity (Mus musculus [4]): 22.6%
Activity (Mus musculus [5]): Non-toxic
Activity (Mus musculus [6]): Non-toxic
Activity (Mus musculus [7]): Non-toxic

O=C1CCc2cc(-n3cnnc3)ccc2N1Cc1cccc(F)c1
Activity (Mus musculus [1]): inactive
Activity (Mus musculus [2]): inactive
Time (Mus musculus [3]): 43 s
Activity (Mus musculus [4]): 67%
Activity (Mus musculus [5]): Non-toxic
Activity (Mus musculus [6]): Non-toxic
Activity (Mus musculus [7]): Non-toxic

O=C1CCc2cc(-n3cnnc3)ccc2N1Cc1ccc(Cl)cc1
Activity (Mus musculus [1]): inactive
Activity (Mus musculus [2]): inactive
Time (Mus musculus [3]): 36.1 s
Activity (Mus musculus [4]): 72.3%
Activity (Mus musculus [5]): Non-toxic
Activity (Mus musculus [6]): Non-toxic
Activity (Mus musculus [7]): Non-toxic

O=C1CCc2cc(-n3cnnc3)ccc2N1Cc1cccc(Cl)c1
Activity (Mus musculus [1]): inactive
Time (Mus musculus [3]): 53.4 s
Activity (Mus musculus [4]): 59.1%
Activity (Mus musculus [5]): Non-toxic
minimal effective dose (Mus musculus [9]): 300 mg/kg
Activity (Mus musculus [6]): Non-toxic
Activity (Mus musculus [7]): Non-toxic

CCCCCN1C(=O)CCc2cc(-n3cnnc3)ccc21
Activity (Mus musculus [2]): inactive
Time (Mus musculus [3]): 129.8 s
Activity (Mus musculus [4]): 0.5%
MTC (Mus musculus [17]): 300 mg/kg
Activity (Mus musculus [18]): 100%
minimal effective dose (Mus musculus [8]): 100 mg/kg
Activity (Mus musculus [7]): Non-toxic
MTC (Mus musculus [19]): 300 mg/kg

O=C1CCc2cc(-n3cnnc3)ccc2N1Cc1ccccc1Cl
Activity (Mus musculus [1]): inactive
Time (Mus musculus [3]): 77.8 s
Activity (Mus musculus [4]): 40.4%
Activity (Mus musculus [5]): Non-toxic
minimal effective dose (Mus musculus [9]): 300 mg/kg
Activity (Mus musculus [6]): Non-toxic
Activity (Mus musculus [7]): Non-toxic

CCCN1C(=O)CCc2cc(-n3cnnc3)ccc21
Activity (Mus musculus [1]): inactive
Activity (Mus musculus [2]): inactive
Time (Mus musculus [3]): 123.6 s
Activity (Mus musculus [4]): 5.3%
MTC (Mus musculus [17]): 300 mg/kg
Activity (Mus musculus [6]): Non-toxic
Activity (Mus musculus [7]): Non-toxic

COc1ccc(CN2C(=O)CCc3cc(-n4cnnc4)ccc32)cc1
Activity (Mus musculus [1]): inactive
Activity (Mus musculus [2]): inactive
Time (Mus musculus [3]): 121.6 s
Activity (Mus musculus [4]): 6.8%
Activity (Mus musculus [5]): Non-toxic
Activity (Mus musculus [6]): Non-toxic
Activity (Mus musculus [7]): Non-toxic

CCCCCCCCN1C(=O)CCc2cc(-n3cnnc3)ccc21
Time (Mus musculus [3]): 83.3 s
Activity (Mus musculus [4]): 35.8%
MTC (Mus musculus [17]): 300 mg/kg
minimal effective dose (Mus musculus [8]): 300 mg/kg
minimal effective dose (Mus musculus [9]): 300 mg/kg
Activity (Mus musculus [6]): Non-toxic
Activity (Mus musculus [7]): Non-toxic

CCCCCCCN1C(=O)CCc2cc(-n3cnnc3)ccc21
Activity (Mus musculus [2]): inactive
Time (Mus musculus [3]): 77.9 s
Activity (Mus musculus [4]): 40.3%
MTC (Mus musculus [17]): 300 mg/kg
minimal effective dose (Mus musculus [8]): 300 mg/kg
Activity (Mus musculus [7]): Non-toxic
MTC (Mus musculus [19]): 300 mg/kg

O=C1NC(=O)C(c2ccccc2)(c2ccccc2)N1 [PHENYTOIN]
MTC (Mus musculus [17]): 100 mg/kg
minimal effective dose (Mus musculus [8]): 30 mg/kg
minimal effective dose (Mus musculus [9]): 100 mg/kg
MTC (Mus musculus [19]): 100 mg/kg

CNCCC(Oc1ccc(C(F)(F)F)cc1)c1ccccc1 (stereo not drawn) [FLUOXETINE]
Time (Mus musculus [3]): 65.9 s
Activity (Mus musculus [4]): 49.5%
Activity (Mus musculus [12]): Active

CCCCN1C(=O)CCc2cc(-n3cnnc3)ccc21
Activity (Mus musculus [1]): inactive
Activity (Mus musculus [2]): inactive
Time (Mus musculus [3]): 70 s
Activity (Mus musculus [4]): 46.4%
MTC (Mus musculus [17]): 300 mg/kg
Activity (Mus musculus [6]): Non-toxic
Activity (Mus musculus [7]): Non-toxic

Reference: ChEMBL document CHEMBL3124842, “Design, synthesis and evaluation of the antidepressant and anticonvulsant activities of triazole-containing quinolinones” (Eur J Med Chem, 2014)
